In brackets after ≈: the same amount, converted by molar mass.
Legend:
Assay type in all cases: functional
HeLa [1] = assay: Evaluation for antiviral activity against Coxsackie virus B4 in HeLa cell cultures (Concentration required to reduce virus-induced cytopathogenicity by 50%); details: Homo sapiens
How it was run: (§1)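 HeLa cultures were infected with respiratory syncytial, vesicular stomatitis, Coxsackie B4 or polio-1 virus. The antiviral end-point is 50% reduction of virus-induced cytopathogenicity. Cytotoxicity is the minimum concentration producing microscopically detectable alteration of normal cell morphology.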

HeLa [2] = assay: Evaluation for antiviral activity against vesicular stomatitis virus in HeLa cell cultures (Concentration required to reduce virus-induced cytopathogenicity by 50%); details: Homo sapiens; how it was run: as §1
HeLa [3] = assay: Evaluation in HeLa cell cultures for cytotoxicity that is to cause microscopically detectable alteration of normal cell morphology; details: Homo sapiens; how it was run: as §1
MDCK = assay: Compound was evaluated in MDCK cell cultures for cytotoxicity that is to cause microscopically detectable alteration of normal cell morphology; details: Canis lupus familiaris
How it was run: (§2)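 Influenza A and B virus replication in MDCK cultures. Antiviral value is the concentration giving 50% reduction of virus-induced cytopathogenicity. Cytotoxicity is the concentration causing a microscopically detectable change in normal cell morphology.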

MT4 = assay: Inhibitory effect on the proliferation of human T-lymphocyte (MT-4); details: read-out: ID50 (the source's name)
How it was run: (§3)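 Proliferation assay in murine leukemia L1210, human T-lymphoblast Molt-4F and human T-lymphocyte MT-4 cells. ID50 is the dose inhibiting tumor cell proliferation by 50%, expressed in μg/mL.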

MOLT-4F = assay: Inhibitory effect on the proliferation of human T-lymphoblast cells (Molt-4F); details: read-out: ID50 (the source's name); how it was run: as §3
[4] = Evaluation for antiviral activity against vesicular stomatitis virus in primary rabbit kidney cell cultures(PRK) (Concentration required to reduce virus-induced cytopathogenicity by 50%); details: Oryctolagus cuniculus
[5] = Evaluation in PRK cell cultures for cytotoxicity that is to cause microscopically detectable alteration of normal cell morphology; details: Oryctolagus cuniculus
[6] = Evaluation for antiviral activity against herpes simplex virus-1(F) in primary rabbit kidney cell cultures(PRK) (Concentration required to reduce virus-induced cytopathogenicity by 50%); details: Oryctolagus cuniculus
[7] = Evaluated for antiviral activity against herpes simplex virus-1(KOS) in primary rabbit kidney cell cultures(PRK) (Concentration required to reduce virus-induced cytopathogenicity by 50%); details: Oryctolagus cuniculus
[8] = Evaluation for antiviral activity against herpes simplex virus-1 (McIntyre) in primary rabbit kidney cell cultures(PRK) (Concentration required to reduce virus-induced cytopathogenicity by 50%); details: Oryctolagus cuniculus
[9] = Evaluation for antiviral activity against herpes simplex virus-1(TK-) (B2006) in primary rabbit kidney cell cultures(PRK) (Concentration required to reduce virus-induced cytopathogenicity by 50%); details: Oryctolagus cuniculus
[10] = Evaluation for antiviral activity against herpes simplex virus-2(196) in primary rabbit kidney cell cultures(PRK) (Concentration required to reduce virus-induced cytopathogenicity by 50%); details: Oryctolagus cuniculus
[11] = Evaluation for antiviral activity against herpes simplex virus-2(G) in primary rabbit kidney cell cultures(PRK) (Concentration required to reduce virus-induced cytopathogenicity by 50%); details: Oryctolagus cuniculus
[12] = Evaluation for antiviral activity against herpes simplex virus-2(Lyons) in primary rabbit kidney cell cultures(PRK) (Concentration required to reduce virus-induced cytopathogenicity by 50%); details: Oryctolagus cuniculus
Vero [13] = assay: Evaluation for antiviral activity against reo virus-1 in Vero cell cultures (Concentration required to reduce virus-induced cytopathogenicity by 50%); details: Chlorocebus sabaeus
How it was run: (§4)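 Vero cultures were infected with parainfluenza-3, reovirus-1, Sindbis, Coxsackie B4 or Semliki forest virus. Values are concentrations giving 50% reduction of virus-induced cytopathogenicity, or a microscopically detectable alteration of normal cell morphology for cytotoxicity. Each is the average of two separate experiments.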

Vero [14] = assay: Evaluation in Vero cell cultures for cytotoxicity that is to cause microscopically detectable alteration of normal cell morphology; details: Chlorocebus sabaeus; how it was run: as §4
Vero [15] = assay: Evaluation for antiviral activity against forest virus in Vero cell cultures (Concentration required to reduce virus-induced cytopathogenicity by 50%); details: Chlorocebus sabaeus; how it was run: as §4
Vero [16] = assay: Evaluation for antiviral activity against Sindbis virus in Vero cell cultures (Concentration required to reduce virus-induced cytopathogenicity by 50%); details: Chlorocebus sabaeus; how it was run: as §4
Vero [17] = assay: Evaluation for antiviral activity against parainfluenza-3 virus in Vero cell cultures (Concentration required to reduce virus-induced cytopathogenicity by 50%); details: Chlorocebus sabaeus; how it was run: as §4
L1210 = assay: Inhibitory effect on the proliferation of murine leukemia cells (L1210); details: Mus musculus, read-out: ID50 (the source's name); how it was run: as §3
Influenza B virus = assay: Concentration required to reduce influenza virus B (singapore) induced cytopathogenicity by 50%; how it was run: as §2
Vero [18] = assay: Evaluation for antiviral activity against Coxsackie virus B4 in Vero cell cultures (Concentration required to reduce virus-induced cytopathogenicity by 50%); details: Chlorocebus sabaeus; how it was run: as §4
[19] = Evaluation for antiviral activity against vaccinia virus in primary rabbit kidney cell cultures(PRK) (Concentration required to reduce virus-induced cytopathogenicity by 50%); details: Oryctolagus cuniculus
Influenza A virus = assay: Concentration required to reduce influenza virus A (ishikawa) induced cytopathogenicity by 50%; how it was run: as §2
HeLa [20] = assay: Evaluation for antiviral activity against polio virus-1 in HeLa cell cultures (Concentration required to reduce virus-induced cytopathogenicity by 50%); details: Homo sapiens; how it was run: as §1
HeLa [21] = assay: Compound was evaluated for antiviral activity against respiratory syncitial virus (long) in HeLa cell cultures (Concentration required to reduce virus-induced cytopathogenicity by 50%); details: Homo sapiens; how it was run: as §1

| SMILES | MIC (HeLa [1]) [µg/mL] | MIC (HeLa [2]) [µg/mL] | MCC (HeLa [3]) [µg/mL] | MCC (MDCK) [µg/mL] | IC50 (MT4) [µg/mL] | IC50 (MOLT-4F) [µg/mL] | MIC [4] [µg/mL] | MCC [5] [µg/mL] | MIC [6] [µg/mL] | MIC [7] [µg/mL] | MIC [8] [µg/mL] | MIC [9] [µg/mL] | MIC [10] [µg/mL] | MIC [11] [µg/mL] | MIC [12] [µg/mL] | MIC (Vero [13]) [µg/mL] | MCC (Vero [14]) [µg/mL] | MIC (Vero [15]) [µg/mL] | MIC (Vero [16]) [µg/mL] | MIC (Vero [17]) [µg/mL] | further results |
| --- | --- | --- | --- | --- | --- | --- | --- | --- | --- | --- | --- | --- | --- | --- | --- | --- | --- | --- | --- | --- | --- |
| N[C@H]1CSCON2CCc3c([nH]c4ccccc34)[C@H]12 | > 1 | > 1 | > 4 | 8 | 0.77 (≈ 2.8 µM) | 0.6 (≈ 2.18 µM) | > 4 | 10 | 2 (≈ 7.26 µM) | > 4 | > 4 | > 4 | 2 (≈ 7.26 µM) | > 4 | 2 (≈ 7.26 µM) | > 4 | > 10 | > 4 | > 4 | > 4 | IC50 (L1210): 1.4 µg/mL (≈ 5.08 µM); MIC (Influenza B virus): > 1.6 µg/mL; MIC (Vero [18]): > 4 µg/mL; MIC [19]: > 4 µg/mL; MIC (Influenza A virus): > 1.6 µg/mL; MIC (HeLa [20]): > 1 µg/mL; MIC (HeLa [21]): > 1.6 µg/mL |
| N[C@@H]1CSCON2CCc3c([nH]c4ccccc34)[C@H]12 | 0.7 (≈ 2.54 µM) | 0.2 (≈ 0.726 µM) | > 4 | 8 | 0.075 (≈ 0.272 µM) | 0.12 (≈ 0.436 µM) | 0.2 (≈ 0.726 µM) | > 10 | 0.07 (≈ 0.254 µM) | 0.7 (≈ 2.54 µM) | 0.2 (≈ 0.726 µM) | 0.7 (≈ 2.54 µM) | 0.2 (≈ 0.726 µM) | 0.2 (≈ 0.726 µM) | 0.07 (≈ 0.254 µM) | 0.4 (≈ 1.45 µM) | > 4 | 0.2 (≈ 0.726 µM) | 0.2 (≈ 0.726 µM) | 0.2 (≈ 0.726 µM) | IC50 (L1210): 0.11 µg/mL (≈ 0.399 µM); MIC (Influenza B virus): 0.8 µg/mL (≈ 2.91 µM); MIC (Vero [18]): 0.4 µg/mL (≈ 1.45 µM); MIC [19]: 0.1 µg/mL (≈ 0.363 µM); MIC (Influenza A virus): 0.8 µg/mL (≈ 2.91 µM); MIC (HeLa [20]): 0.7 µg/mL (≈ 2.54 µM); MIC (HeLa [21]): 0.8 µg/mL (≈ 2.91 µM) |

— ChEMBL document CHEMBL1125540, “Antiviral and antitumor structure-activity relationship studies on tetracyclic eudistomines” (1992)
